Measurements reported in ChEMBL document CHEMBL1932981, “Synthesis of novel 2, 5-dihydrofuran derivatives and evaluation of their anticancer activity” (Eur J Med Chem, 2012).

What was measured:
Type in all cases: functional, cell-based
HeLa = assay: Cytotoxicity against human HeLa cells after 24 hrs by MTT assay
Procedure, shortened: (§1)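 Cell lines from the Navy Medical College, seeded at 8000 cells/well in 96-well plates. Compounds dissolved in DMSO (stock 10 g/L) and freshly diluted in medium. Dilutions were added in duplicate 24 h after seeding, with incubation continued at 37 °C. Viability read by MTT. IC50 taken as the concentration giving 50% growth inhibition, determined following NCCLS recommendations.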

[1] = Cytotoxicity against human QGY7701 cells after 24 hrs by MTT assay; conditions: QGY7701, 24 h; procedure, shortened: as §1
A549 = assay: Cytotoxicity against human A549 cells after 24 hrs by MTT assay; procedure, shortened: as §1
SW480 = assay: Cytotoxicity against human SW480 cells after 24 hrs by MTT assay; conditions: SW480, 24 h; procedure, shortened: as §1
[2] = Homo sapiens, HeLa, 24 h, read-out: IC50
[3] = Homo sapiens, A549, 24 h, read-out: IC50

Row | Structure (SMILES) | IC50 (HeLa; [2]) [µM] | IC50 [1] [µM] | IC50 (A549; [3]) [µM] | IC50 (SW480) [µM] | IC50 (HeLa; hela) | IC50 (A549; a549)
1 | C=CC1=C(C(=O)NCc2ccccc2)C(c2ccc(F)cc2)OC1 (stereo not given) | > 100 | 67.6 | > 100 | > 100 |  | 
2 | C=CC1=C(C(=O)NC(C)(C)C)C(c2ccc(Cl)c(Cl)c2)OC1 (stereo not given) | > 100 | > 100 | > 100 | > 100 |  | 
3 | C=CC1=C(C(=O)Nc2ccccc2)C(c2ccc(OC)c(OC)c2)OC1 (stereo not given) | 5.03 | > 100 | > 100 | 45.1 |  | 
4 | C=CC1=C(C(=O)Nc2cccc(C)c2)C(c2ccc(OC)cc2)OC1 (stereo not given) | > 100 | > 100 | > 100 | > 100 |  | 
5 | C=CC1=C(C(=O)N2CCN(c3ccccc3OC)CC2)C(c2ccc(OC)cc2)OC1 (stereo not given) | > 100 | 23.6 | 23 | > 100 |  | 
6 | C=CC1=C(C(=O)Nc2ccccc2)C(c2ccc(OC)cc2)OC1 (stereo not given) | > 100 | > 100 | > 100 | > 100 |  | 
7 | O=c1[nH]cc(F)c(=O)[nH]1 [FLUOROURACIL] | 16.3 | 14.3 |  | 15.7 |  | 
8 | C=CC1=C(C(=O)NCCC)C(c2ccc(Cl)c(Cl)c2)OC1 (stereo not given) | > 100 | 31.3 | > 100 | > 100 |  | 
9 | C=CC1=C(C(=O)O)C(c2ccc(OC)cc2)OC1 (stereo not given) | 44.3 | > 100 | > 100 | > 100 |  | 
10 | C=CC1=C(C(=O)N2CCN(c3cccc(OC)c3)CC2)C(c2ccc(OC)cc2)OC1 (stereo not given) | 15.3 | 17.9 | 20.7 | 25 |  | 
11 | C=CC1=C(C(=O)NCCC)C(c2ccc(F)cc2)OC1 (stereo not given) | > 100 | > 100 | > 100 | > 100 |  | 
12 | C=CC1=C(C(=O)Nc2cccc(C)c2)C(c2ccc(F)cc2)OC1 (stereo not given) |  | 56.4 | > 100 | > 100 | Not Active | 
13 | C=CC1=C(C(=O)Nc2ccccc2OC)C(c2ccc(Cl)c(Cl)c2)OC1 (stereo not given) | > 100 | > 100 | > 100 | > 100 |  | 
14 | C=CC1=C(C(=O)NCc2ccc(Cl)cc2)C(c2ccc(OC)c(OC)c2)OC1 (stereo not given) | > 100 | > 100 | > 100 | > 100 |  | 
15 | C=CC1=C(C(=O)N2CCN(c3ccc(F)cc3)CC2)C(c2ccc(OC)cc2)OC1 (stereo not given) | 9.86 | 11 | 8.31 | > 100 |  | 
16 | C=CC1=C(C(=O)Nc2ccc(OCC)cc2)C(c2ccc(F)cc2)OC1 (stereo not given) | > 100 | 61.6 |  | > 100 |  | Not Active
17 | C=CC1=C(C(=O)NCCc2ccccc2F)C(c2ccc(OC)cc2)OC1 (stereo not given) | 37.5 | > 100 | > 100 | > 100 |  | 
18 | C=CC1=C(C(=O)NCc2ccc(OC)c(OC)c2)C(c2ccc(OC)cc2)OC1 (stereo not given) | > 100 | > 100 | > 100 | 13.5 |  | 
19 | C=CC1=C(C(=O)Nc2ccc(C)cc2)C(c2ccc(OC)cc2)OC1 (stereo not given) | > 100 | > 100 | > 100 | > 100 |  | 
20 | C=CC1=C(C(=O)NCC(C)C)C(c2ccc(Cl)c(Cl)c2)OC1 (stereo not given) | 60.1 | > 100 | > 100 | > 100 |  | 
21 | C=CC1=C(C(=O)NCCc2cccc(OC)c2)C(c2ccc(F)cc2)OC1 (stereo not given) |  | 87.2 | > 100 | > 100 | Not Active | 
22 | C=CC1=C(C(=O)O)C(c2ccc(F)cc2)OC1 (stereo not given) | 67.4 | > 100 | > 100 | > 100 |  | 

Row | Structure (SMILES) | IC50 (HeLa; [2]) [µM] | IC50 [1] [µM] | IC50 (A549; [3]) [µM] | IC50 (SW480) [µM] | IC50 (HeLa; hela) | IC50 (A549; a549)
23 | C=CC1=C(C(=O)NCc2ccccc2F)C(c2ccc(F)cc2)OC1 (stereo not given) | > 100 | 51.4 | > 100 | > 100 |  | 
24 | C=CC1=C(C(=O)Nc2ccc(OCC)cc2)C(c2ccc(OC)cc2)OC1 (stereo not given) | > 100 | > 100 | 17.6 | > 100 |  | 
25 | C=CC1=C(C(=O)NCCCCC)C(c2ccc(F)cc2)OC1 (stereo not given) | > 100 | > 100 | > 100 | > 100 |  | 
26 | C=CC1=C(C(=O)Nc2ccccc2OC)C(c2ccc(OC)cc2)OC1 (stereo not given) | > 100 | > 100 | > 100 | > 100 |  | 
27 | C=CC1=C(C(=O)N2CCN(c3cccc(Cl)c3)CC2)C(c2ccc(OC)cc2)OC1 (stereo not given) | > 100 | > 100 | 26.8 | > 100 |  | 
28 | C=CC1=C(C(=O)NCCc2cccc(OC)c2)C(c2ccc(OC)cc2)OC1 (stereo not given) | > 100 | > 100 | > 100 | > 100 |  | 
29 | C=CC1=C(C(=O)NCc2ccc(C)cc2)C(c2ccc(F)cc2)OC1 (stereo not given) | > 100 | 62.1 | > 100 | > 100 |  | 
30 | C=CC1=C(C(=O)NC2CCCCC2)C(c2ccc(F)cc2)OC1 (stereo not given) | > 100 | 40.5 | > 100 | > 100 |  | 
31 | C=CC1=C(C(=O)NCCc2cccc(F)c2)C(c2ccc(OC)cc2)OC1 (stereo not given) | 31.4 | > 100 | > 100 | > 100 |  | 
32 | C=CC1=C(C(=O)Nc2ccccc2)C(c2ccc(Cl)c(Cl)c2)OC1 (stereo not given) | > 100 | > 100 | > 100 | > 100 |  | 
33 | C=CC1=C(C(=O)N2CCN(c3cccc(C)c3C)CC2)C(c2ccc(OC)cc2)OC1 (stereo not given) | > 100 | > 100 | 10.3 | 44.1 |  | 
34 | COc1cccc2c1C(=O)c1c(O)c3c(c(O)c1C2=O)C[C@@](O)(C(=O)CO)C[C@@H]3O[C@H]1C[C@H](N)[C@H](O)[C@H](C)O1 [DOXORUBICIN] | 1.12 | 8.65 | 6.61 | 65.2 |  | 
35 | C=CC1=C(C(=O)NCc2ccc(C)cc2)C(c2ccc(OC)cc2)OC1 (stereo not given) | 15.8 | 43.1 | > 100 | 31.7 |  | 
36 | C=CC1=C(C(=O)Nc2ccccc2)C(c2ccc(F)cc2)OC1 (stereo not given) | > 100 | 46.7 | > 100 | > 100 |  | 
37 | C=CC1=C(C(=O)NCc2ccccc2)C(c2ccc(OC)cc2)OC1 (stereo not given) | > 100 | > 100 | > 100 | 39.5 |  | 
38 | C=CC1=C(C(=O)NCCCCC)C(c2ccc(OC)cc2)OC1 (stereo not given) | > 100 | > 100 | 36.5 | > 100 |  | 
39 | C=CC1=C(C(=O)NCC(C)C)C(c2ccc(F)cc2)OC1 (stereo not given) | > 100 | > 100 | > 100 | > 100 |  | 
40 | C=CC1=C(C(=O)NCc2ccc(OC)c(OC)c2)C(c2ccc(F)cc2)OC1 (stereo not given) | > 100 | 87.3 | > 100 | > 100 |  | 
41 | C=CC1=C(C(=O)NCCc2ccc(F)cc2)C(c2ccc(OC)cc2)OC1 (stereo not given) | > 100 | > 100 | > 100 | > 100 |  | 
42 | C=CC1=C(C(=O)NC(C)(C)C)C(c2ccc(OC)cc2)OC1 (stereo not given) | > 100 | > 100 | > 100 | > 100 |  | 
43 | C=CC1=C(C(=O)NCc2ccccc2)C(c2ccc(Cl)c(Cl)c2)OC1 (stereo not given) | > 100 | > 100 | > 100 | > 100 |  | 
44 | C=CC1=C(C(=O)Nc2ccc(C)cc2)C(c2ccc(F)cc2)OC1 (stereo not given) | > 100 | 59.2 | > 100 | > 100 |  | 
